Assay results as given in ChEMBL document CHEMBL1938298, “Synthesis and characterization of [¹²⁵I]2-iodo N-[(S)-{(S)-1-methylpiperidin-2-yl}(phenyl)methyl]3-trifluoromethyl-benzamide as novel imaging probe for glycine transporter 1” (Bioorg Med Chem, 2011).
Calls of active or inactive are those of the source. The rule behind the calls is not given here.

How the values were obtained:
Brain = assay: Drug uptake in ddY mouse brain at 11.1 kBq, iv after 5 min by gamma counting; type: ADME, organism-based; settings: in vivo
Outline: (§1)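 Male ddY mice (6 weeks, 30–35 g) received about 11.1 kBq [125I]tracer in 0.1 mL i.v. via tail vein. Killed at set times, organs dissected and weighed, radioactivity gamma counted. Reported as % injected dose/g tissue, mean ± SD, n = 5–6.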

Mus musculus [1] = assay: In vivo binding affinity to GlyT1 in ddY mouse brain midbrain at 33.3 kBq, iv after 60 mins in presence of nonradioactive compound 2 mg/kg, iv administered 15 mins prior to compound administration relative to control; type: functional
Heart [2] = assay: Drug uptake in ddY mouse heart at 11.1 kBq, iv after 30 min by gamma counting; type: ADME, organism-based; settings: in vivo, 0.5 h; outline: as §1
Intestine = assay: Drug uptake in ddY mouse intestine at 11.1 kBq, iv after 180 min by gamma counting; type: ADME, organism-based; settings: in vivo, 3 h; outline: as §1
Stomach = assay: Drug uptake in ddY mouse stomach at 11.1 kBq, iv after 30 min by gamma counting; type: ADME, organism-based; settings: in vivo, 0.5 h
Outline: (§2)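 Male ddY mice (6 weeks, 30–35 g) were given about 11.1 kBq of [125I]tracer in 0.1 mL i.v. via the tail vein. At each time point the animals were killed and organs dissected, weighed and gamma-counted. Uptake is expressed as % injected dose per gram of tissue, mean ± SD, n = 5–6.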

Heart [3] = assay: Drug uptake in ddY mouse heart at 11.1 kBq, iv after 0.5 min by gamma counting; type: ADME, organism-based; settings: in vivo; outline: as §1
Lung = assay: Drug uptake in ddY mouse lung at 11.1 kBq, iv after 180 min by gamma counting; type: ADME, organism-based; settings: in vivo, 3 h; outline: as §2
[4] = target: T1, Sodium- and chloride-dependent glycine transporter 1 (Rattus norvegicus) (UniProt P28572); assay: Binding affinity to GlyT1 in rat brain striatum at 0.03 to 0.04 nM preincubated for 20 mins in binding buffer before compound addition measured after 30 mins by autoradiography in presence of 0.01 mM GlyT1 inhibitor SSR504734 relative to control; type: tissue-based; settings: tested as the 125I-labelled form
T1 sequence (whole entry): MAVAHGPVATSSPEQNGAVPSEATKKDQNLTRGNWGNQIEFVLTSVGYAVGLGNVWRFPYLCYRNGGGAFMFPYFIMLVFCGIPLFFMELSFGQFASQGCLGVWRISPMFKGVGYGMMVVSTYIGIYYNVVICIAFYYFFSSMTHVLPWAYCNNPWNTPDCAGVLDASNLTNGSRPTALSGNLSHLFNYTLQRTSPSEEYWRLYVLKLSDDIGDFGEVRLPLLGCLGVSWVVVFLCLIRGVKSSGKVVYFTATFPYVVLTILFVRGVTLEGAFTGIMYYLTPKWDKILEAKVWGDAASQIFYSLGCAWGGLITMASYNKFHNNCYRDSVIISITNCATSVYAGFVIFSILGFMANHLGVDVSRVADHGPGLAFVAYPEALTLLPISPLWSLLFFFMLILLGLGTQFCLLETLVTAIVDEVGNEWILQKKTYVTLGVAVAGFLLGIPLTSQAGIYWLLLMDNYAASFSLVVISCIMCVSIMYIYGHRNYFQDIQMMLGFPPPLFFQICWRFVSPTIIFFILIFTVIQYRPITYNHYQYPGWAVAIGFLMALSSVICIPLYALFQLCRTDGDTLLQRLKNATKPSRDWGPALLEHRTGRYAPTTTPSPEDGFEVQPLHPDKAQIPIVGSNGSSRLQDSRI

[5] = target: T1, Sodium- and chloride-dependent glycine transporter 1 (Rattus norvegicus); assay: Binding affinity to GlyT1 in rat brain cerebral cortex at 0.03 to 0.04 nM preincubated for 20 mins in binding buffer before compound addition measured after 30 mins by autoradiography in presence of 0.01 mM GlyT1 inhibitor HPCP relative to control; type: tissue-based; settings: tested as the 125I-labelled form
Outline: (§3)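 Rat brain sagittal sections (20 µm) preincubated 20 min at 25 °C in Tris-HCl buffer pH 7.5 (NaCl, KCl, MgCl2, CaCl2), then 30 min at 25 °C with [125I] tracer (100 kBq, 0.03–0.04 nM) plus competitor (10 µM; glycine 1 or 10 mM). Cold washes, imaging plate 3 days, ROI PSL minus background per mm². % control from ≥triplicate slices, three rats.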

[6] = target: T1, Sodium- and chloride-dependent glycine transporter 1 (Rattus norvegicus); assay: Binding affinity to GlyT1 in rat brain corpus callosum at 0.03 to 0.04 nM preincubated for 20 mins in binding buffer before compound addition measured after 30 mins by autoradiography in presence of 0.01 mM NMDA receptor glycine site antagonist L-701,324 relative to control; type: tissue-based; settings: tested as the 125I-labelled form; outline: as §3
[7] = target: T1, Sodium- and chloride-dependent glycine transporter 1 (Rattus norvegicus); assay: Binding affinity to GlyT1 in rat brain striatum at 0.03 to 0.04 nM preincubated for 20 mins in binding buffer before compound addition measured after 30 mins by autoradiography in presence of 0.01 mM NMDA receptor glycine site antagonist L-701,324 relative to control; type: tissue-based; settings: tested as the 125I-labelled form
[8] = target: T1, Sodium- and chloride-dependent glycine transporter 1 (Rattus norvegicus); assay: Binding affinity to GlyT1 in rat brain striatum at 0.03 to 0.04 nM preincubated for 20 mins in binding buffer before compound addition measured after 30 mins by autoradiography relative to control; type: tissue-based; settings: tested as the 125I-labelled form
[9] = target: T1, Sodium- and chloride-dependent glycine transporter 1 (Rattus norvegicus); assay: Binding affinity to GlyT1 in rat brain hippocampus at 0.03 to 0.04 nM preincubated for 20 mins in binding buffer before compound addition measured after 30 mins by autoradiography in presence of 0.01 mM GlyT2 inhibitor ORG25543 relative to control; type: tissue-based; settings: tested as the 125I-labelled form; outline: as §3
[10] = target: T1, Sodium- and chloride-dependent glycine transporter 1 (Rattus norvegicus); assay: Binding affinity to GlyT1 in rat brain corpus callosum at 0.03 to 0.04 nM preincubated for 20 mins in binding buffer before compound addition measured after 30 mins by autoradiography in presence of 0.01 mM GlyT1 inhibitor HPCP relative to control; type: tissue-based; settings: tested as the 125I-labelled form; outline: as §3
Mus musculus [11] = assay: In vivo binding affinity to GlyT1 in ddY mouse brain medullary region at 33.3 kBq, iv after 60 mins in presence of SSR504734 2 mg/kg, iv administered 15 mins prior to compound administration relative to control; type: functional, organism-based; set-up: dose 2 mg/kg; settings: Medulla of organ, tested as the 125I-labelled form
Mus musculus [12] = assay: In vivo binding affinity to GlyT1 in ddY mouse brain striatum at 33.3 kBq, iv after 60 mins in presence of N-Me-SSR504734 2 mg/kg, iv administered 15 mins prior to compound administration relative to control; type: functional, organism-based; set-up: dose 2 mg/kg; settings: tested as the 125I-labelled form
Mus musculus [13] = assay: In vivo binding affinity to GlyT1 in ddY mouse brain cerebellum at 33.3 kBq, iv after 60 mins in presence of SSR504734 2 mg/kg, iv administered 15 mins prior to compound administration relative to control; type: functional, organism-based; set-up: dose 2 mg/kg; settings: tested as the 125I-labelled form
Outline: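 Blocking study in male ddY mice (6 weeks, 30–35 g). The blocker (2 mg/kg in 30% DMSO/saline) was injected i.v. 15 min before about 33.3 kBq [125I]tracer i.v.; mice were killed at 30 or 60 min. Brains were divided into cortex, corpus callosum, hippocampus, thalamus, midbrain, medulla and cerebellum, weighed and gamma-counted as % dose/g. Values are mean ± SD, n = 5–6, compared to control by Kruskal–Wallis with Dunn's post-test.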

[14] = target: T1, Sodium- and chloride-dependent glycine transporter 1 (Rattus norvegicus); assay: Binding affinity to GlyT1 in rat brain midbrain at 0.03 to 0.04 nM preincubated for 20 mins in binding buffer before compound addition measured after 30 mins by autoradiography in presence of GlyT1 inhibitor N-Me-SSR504734 relative to control; type: tissue-based; settings: tested as the 125I-labelled form

Row | Compound | Drug uptake (Brain) [% ID/g] | Activity (Mus musculus [1]) [%] | Drug uptake (Heart [2]) [% ID/g] | Drug uptake (Intestine) [% ID/g] | Drug uptake (Stomach) [% ID/g] | Drug uptake (Heart [3]) [% ID/g] | Drug uptake (Lung) [% ID/g] | Activity [4] [%] | Activity [5] [%] | Activity [6] [%] | Activity [7] [%] | Activity [8] | Activity [9] [%] | Activity [10] [%] | Activity (Mus musculus [11]) | Activity (Mus musculus [12]) | Activity (Mus musculus [13]) | Activity [14] [%]
1 | CN1CCCC[C@H]1[C@@H](NC(=O)c1cccc(C(F)(F)F)c1[125I])c1ccccc1 | 1.33 | 51 | 3.95 | 17.13 | 8.66 | 8.19 | 9.34 |  |  |  |  |  |  |  |  |  |  | 
2 | CN1CCCC[C@H]1[C@@H](NC(=O)c1cccc(C(F)(F)F)c1I)c1ccccc1 |  |  |  |  |  |  |  | 50.2 | 31 | 92.5 | 96.8 | inactive | 105 | 19.7 | inactive | Active | inactive | 25.3
